For assay [1], the target named is T1, Ornithine decarboxylase (Mus musculus) (UniProt P00860).
T1 sequence (whole entry): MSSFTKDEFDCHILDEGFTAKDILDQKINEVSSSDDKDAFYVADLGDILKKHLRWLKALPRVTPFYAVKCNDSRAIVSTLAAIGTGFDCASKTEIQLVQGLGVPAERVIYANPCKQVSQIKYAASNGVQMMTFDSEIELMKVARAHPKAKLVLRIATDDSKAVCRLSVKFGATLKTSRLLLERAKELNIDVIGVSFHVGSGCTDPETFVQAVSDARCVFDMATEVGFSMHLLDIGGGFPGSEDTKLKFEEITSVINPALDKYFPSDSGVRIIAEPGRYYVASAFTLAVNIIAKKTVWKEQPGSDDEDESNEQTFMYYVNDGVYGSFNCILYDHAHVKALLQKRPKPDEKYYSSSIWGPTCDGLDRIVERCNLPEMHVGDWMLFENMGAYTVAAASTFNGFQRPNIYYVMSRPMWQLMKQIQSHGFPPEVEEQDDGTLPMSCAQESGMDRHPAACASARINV
Briefly: Inhibition of TPA-induced ODC activity as percentage of the average no. of papillomas / mouse in groups of control mice was determined using papilloma assay. Type of assay: functional. On the set-up: concentration or dose not given beside the values. Summed up:
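CD-1 female mice, shaved skin, initiated once with 51.2 μg DMBA in 0.2 mL acetone. From two weeks later, TPA 2 nmol in acetone twice weekly to the same area for 12–15 weeks. Tumors per mouse counted at the end, 10–15 mice per group. Group averages are expressed as a percentage of controls and averaged across experiments.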

For assay [2], the target named is T1, Ornithine decarboxylase (Mus musculus). Kind of assay: In vivo inhibition of ornithine de-carboxylase (ODC) activity induced by 12-0-tetradecanoylphorbol 13-acetate (TPA) in mouse skin. The assay is classed as functional, organism-based. The method, boiled down: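 Mouse-skin assay of TPA induction of ornithine decarboxylase, after Verma et al. Retinoid-treated groups are compared with TPA-induced controls. ODC activity is expressed as a percentage of control-group activity and averaged over the stated number of tests.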

Molecules are shown by their SMILES.

Regarding `C#CCC1CC(C)(C)C(/C=C/C(C)=C/C=C/C(C)=C/C(=O)O)=C(C)C1=O` (stereo unspecified), the Control in assay [1] worked out at 64%. In addition, the Average in assay [2] is 47%.
For `C#CCC1CC(C)(C)C(/C=C/C(C)=C/C=C/C(C)=C/C(=O)OC)=C(C)C1=O` (stereo unspecified) the same measures were 40% and 34%.
In the same order, the values of `COC(=O)/C=C(C)/C=C/C=C(C)/C=C/C1=C(C)C(=O)C(C/C=C/c2ccccc2)CC1(C)C` (stereo unspecified) are 20% and 31%.
For `COC(=O)/C=C(C)/C=C/C=C(C)/C=C/C1=C(C)C(=O)C(C)CC1(C)C` (stereo unspecified) the same measures were 27% and 28%.
In the case of `CC1=C(/C=C/C(C)=C/C=C/C(C)=C/C(=O)O)C(C)(C)CC(C/C=C/c2ccccc2)C1=O` (stereo unspecified), in assay [1], the Control is 39%. The same compound returned an Average in assay [2] of 23%.
For `CC1=C(/C=C/C(C)=C/C=C/C(C)=C/C(=O)Nc2ccc(O)cc2)C(C)(C)CCC1` the same measures were 89% and 60%.
In the same order, the values of `CC1=C(/C=C/C(C)=C/C=C/C(C)=C/C(=O)O)C(C)(C)CCC1` are 16% and 8%.
For `CCC1CC(C)(C)C(/C=C/C(C)=C/C=C/C(C)=C/C(=O)OC)=C(C)C1=O` (stereo unspecified) the same measures were 68% and 31%.
As for `CC1=C(/C=C/C(C)=C/C=C/C(C)=C/C(=O)O)C(C)(C)CC(Cc2ccccc2)C1=O` (stereo unspecified), in assay [1], the Control came out at 38%. In assay [2], this compound came in with an Average of 34%.
For `CC1=C(/C=C/C(C)=C/C=C/C(C)=C/C(=O)O)C(C)(C)CC(C)(C)C1=O` the same measures were 25% and 26%.
In the same order, the values of `CCC1CC(C)(C)C(/C=C/C(C)=C/C=C/C(C)=C/C(=O)O)=C(C)C1=O` (stereo unspecified) are 57% and 40%.
In turn, `CC1=C(/C=C/C(C)=C/C=C/C(C)=C/C(=O)O)C(C)(C)CCC1=O` (stereo in doubt; 3a) showed a Control in assay [1] of 39%. This compound also returned an Average in assay [2] of 17%.
In the same order, the values of `CC1=C(/C=C/C(C)=C/C=C/C(C)=C/C(=O)O)C(C)(C)CC(C)C1=O` (stereo unspecified) are 29% and 26%.
In the same order, the values of `COC(=O)/C=C(C)/C=C/C=C(C)/C=C/C1=C(C)C(=O)C(C)(C)CC1(C)C` are 22% and 22%.
For `C=CCC1CC(C)(C)C(/C=C/C(C)=C/C=C/C(C)=C/C(=O)OC)=C(C)C1=O` (stereo unspecified) the same measures were 42% and 56%.
On to `COC(=O)/C=C(C)/C=C/C=C(C)/C=C/C1=C(C)C(=O)C(Cc2ccccc2)CC1(C)C` (stereo unspecified), for which the Control in assay [1] is 78%. The Average in assay [2] is 56%.
For `C=CCC1CC(C)(C)C(/C=C/C(C)=C/C=C/C(C)=C/C(=O)O)=C(C)C1=O` (stereo unspecified) the same measures were 47% and 68%.
For `COC(=O)/C=C(C)/C=C/C=C(C)/C=C/C1=C(C)C(=O)CCC1(C)C` the same measures were 25% and 18%.

These data come from ChEMBL document CHEMBL1127460, “Cancer chemopreventive 3-substituted-4-oxoretinoic acids” (J Med Chem, 1994).
